Assay [1] relates to B16-F10. The assay can be described thus: Induction of apoptosis in mouse B16F10 cells assessed as necrotic cells at 30 uM after 24 hrs using annexin V-FITC/propidium iodide staining by flow cytometry. The class given is functional. In short, it runs like this:
(§1)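 B16-F10 cells grown in DMEM with 4 mM L-glutamine, 1 mM pyruvate, 4.5 g/L glucose and 10% FBS. 300,000 cells/well were plated, then treated in DMSO after 24 h. Vehicle and medium-alone controls were included. Cells were detached with EDTA-trypsin, PBS-washed and set at 1 × 10^6 cells/mL in binding buffer. Annexin V-FITC/PI staining ran 15 min at room temperature in the dark, followed by flow cytometry within 1 h.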
On the technique in general: A flow cytometer gives signals particle by particle.

In assay [2] the test system is B16-F10. The assay can be described thus: Induction of apoptosis in mouse B16F10 cells at 30 uM after 24 hrs using annexin V-FITC/propidium iodide staining by flow cytometry. The format is functional. In short, it runs like this: as §1
Assay [3] relates to B16-F10. The assay can be described thus: Induction of apoptosis in mouse B16F10 cells assessed as early/late apoptotic cells at 30 uM after 24 hrs using annexin V-FITC/propidium iodide staining by flow cytometry. The format is functional. A digest of the protocol:
as §1

Assay [4] deals with B16-F10. The assay is described as follows: Induction of apoptosis in mouse B16F10 cells assessed as total apoptosis at 20 uM after 24 hrs using annexin V-FITC/propidium iodide staining by flow cytometry. The class given is functional. A digest of the protocol:
(§2)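 B16-F10 cells in DMEM/10% FBS were plated at 300,000 cells/well, then treated 24 h later, in duplicate, in DMSO at […] for 24 or 48 h. Vehicle and medium controls were included. Annexin V-FITC/PI staining ran 15 min at room temperature in the dark. Total apoptosis (early + late) was read by flow cytometry as mean ± SD from two independent experiments.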

Assay [5] deals with B16-F10. The assay is described as follows: Induction of apoptosis in mouse B16F10 cells assessed as total apoptosis at 20 uM after 48 hrs using annexin V-FITC/propidium iodide staining by flow cytometry. The format is functional, cell-based. In short, it runs like this: as §2

The source made the active and inactive calls. The calls are words filed in the database; no cut-off is given here.

As for `CC1(C)CC[C@]2(C(=O)O)CC[C@]3(C)C(=CC[C@@H]4[C@@]5(C)C[C@H](O)[C@H](O)C(C)(C)[C@@H]5CC[C@]43C)[C@@H]2C1` [AUGUSTIC ACID], the Activity in assay [1] is given as under 10%.

Regarding `COC(=O)[C@]12CCC(C)(C)C[C@H]1[C@]1(/C=C\[C@@]34O[C@]3(C)CC[C@H]3C(C)(C)[C@@H](O)CC[C@@]34C)O[C@@]1(C)CC2`, the Activity in assay [1] was under 10%; in assay [2] it was 30%. As to `CC1(C)CC[C@]2(CO)CC[C@]3(C)C(=CC[C@@H]4[C@@]5(C)C[C@H](O)[C@H](O)C(C)(C)[C@@H]5CC[C@]43C)[C@@H]2C1`, in assay [1], the Activity is on record as under 10%. Consider `CC1(C)CC[C@]2(C(N)=O)CC[C@]3(C)C(=CC[C@@H]4[C@@]5(C)C[C@@H](O)[C@H](O)C(C)(C)[C@@H]5CC[C@]43C)[C@@H]2C1`, for which the results for the Activity in assay [1], in assay [3] and in assay [4] were under 10%, 80% and 70%, respectively. Moreover, the outcome in assay [5] was Active.

Regarding `CC(=O)O[C@H]1CC[C@]2(C)C3=CC(=O)[C@]45OC(=O)[C@@]6(CCC(C)(C)C[C@H]64)CC[C@@]5(C)[C@]3(C)CC[C@H]2C1(C)C`, the Activity in assay [1] is on record as under 10%. `CC1(C)CC[C@]2(C(=O)O)CC[C@]3(C)C(=CC[C@@H]4[C@@]5(C)C=C(O)C(=O)C(C)(C)[C@@H]5CC[C@]43C)[C@@H]2C1`: the figures for the Activity in assay [1] and in assay [3] were under 10% and 80%, respectively. For the same compound, the outcome in assay [5] was Active. Take `COC(=O)C12CCC(C)=C(/C=C\C3=C(C)CC[C@H]4C(C)(C)[C@@H](OC(C)=O)CC[C@]34C)[C@@H]1CC(C)(C)CC2` (single isomer, unassigned): the Activity in assay [1] is reported as under 10%. Same read-out and setting: as for `C=C1CC[C@H]2C(C)(C)[C@@H](OC(C)=O)CC[C@]2(C)/C1=C/CC1=C(C)CCC2(C(=O)OC)CCC(C)(C)C[C@@H]12` (single isomer, unassigned), the figure is under 10%. On the same count and under the same terms, with `CC1(C)CC[C@]2(C(=O)O)CC[C@]3(C)C(=CC[C@@H]4[C@@]5(C)CC[C@H](O)C(C)(C)[C@@H]5CC[C@]43C)[C@@H]2C1` [OLEANOLIC_ACID] the figure was under 10%. Turning to `CC1(C)CC[C@]2(CO)CC[C@]3(C)[C@](O)([C@H](O)C=C4[C@@]5(C)CC[C@H](O)C(C)(C)[C@@H]5CC[C@]43C)[C@@H]2C1`, in assay [1], the Activity was under 10%.

For the compound `C=C1C2CC3[C@@]4(C)CC[C@H](OC(C)=O)C(C)(C)C4CC[C@@]3(C)C2=CC[C@@]2(C(=O)OC)CCC(C)(C)CC12` (stereo not given in full), the Activity in assay [1] is reported as under 10%. Same read-out and setting: as for `COC(=O)[C@]12CCC(C)(C)C[C@H]1C1=CC[C@@H]3[C@@]4(C)C[C@H](OC(C)=O)[C@@H](O)C(C)(C)[C@@H]4CC[C@@]3(C)[C@]1(C)CC2`, the figure is under 10%. Regarding `CC1(C)CC[C@]2(C(=O)OCc3ccccc3)CC[C@]3(C)C(=CC[C@@H]4[C@@]5(C)CC(=O)[C@H](O)C(C)(C)[C@@H]5CC[C@]43C)[C@@H]2C1`, the Activity was under 10% in assay [1], 80% in assay [3] and over 70% in assay [4]. Moreover, in assay [5], the result was Active. With `CC(=O)O[C@H]1CC[C@]2(C)[C@H]3C[C@H](OC(C)=O)[C@]45OC(=O)[C@@]6(CCC(C)(C)C[C@H]64)CC[C@@]5(C)[C@]3(C)CC[C@H]2C1(C)C`, the Activity in assay [1] is reported as under 10%; in assay [2], 30%. In the case of `CC1(C)CC[C@]2(CO)CC[C@]3(C)C(=CC[C@@H]4[C@@]5(C)C[C@@H](O)[C@H](O)C(C)(C)[C@@H]5CC[C@]43C)[C@@H]2C1`, the Activity in assay [1] is listed as under 10%. With `COC(=O)[C@]12CCC(C)(C)C[C@H]1C1=CC[C@@H]3[C@@]4(C)C[C@@H](OC(C)=O)C(=O)C(C)(C)[C@@H]4CC[C@@]3(C)[C@]1(C)CC2`, the Activity in assay [1] was under 10%. `COC(=O)[C@]12CCC(C)(C)C[C@H]1C1=CC[C@@H]3[C@@]4(C)C[C@@H](O)C(=O)[C@](C)(CO)[C@@H]4CC[C@@]3(C)[C@]1(C)CC2`: the Activity in assay [1] is under 10%; in assay [2] it was 30%. Take `C=C1C[C@]2(C)[C@H]3CC=C4[C@@H]5CC(C)(C)CC[C@]5(C(=O)OC)CC[C@@]4(C)[C@]3(C)CC[C@H]2C(C)(C)[C@H]1OC(C)=O`: in assay [1], the Activity is under 10%. In the case of `COC(=O)[C@]12CCC(C)(C)C[C@H]1[C@@](O)(/C=C\[C@@]13O[C@]1(C)CC[C@H]1C(C)(C)CCC[C@@]13C)[C@](C)(O)CC2`, the Activity in assay [1] is under 10%. On the same count and under the same terms, as for `COC(=O)C12CCC(C)=C(/C=C\C3=C(C)CC[C@H]4C(C)(C)[C@@H](O)CC[C@]34C)[C@@H]1CC(C)(C)CC2` (single isomer, unassigned), the figure is under 10%; as for `CC(=O)O[C@H]1CC[C@]2(C)[C@H]3C[C@H](O)[C@]45OC(=O)[C@@]6(CCC(C)(C)C[C@H]64)CC[C@@]5(C)[C@]3(C)CC[C@H]2C1(C)C`, under 10%. Consider `C=C1CC[C@H]2C(C)(C)CCC[C@]2(C)/C1=C/CC1=C(C)CCC2(C(=O)OC)CCC(C)(C)C[C@@H]12` (single isomer, unassigned), for which the Activity in assay [1] is under 10%.

Take `COC(=O)[C@]12CCC(C)(C)C[C@H]1C1=CC[C@@H]3[C@@]4(C)C=CC(=O)C(C)(C)[C@@H]4CC[C@@]3(C)[C@]1(C)CC2`: the Activity in assay [1] is on record as under 10%. In the case of `COC(=O)[C@]12CCC(C)(C)C[C@H]1C1=CC[C@@H]3[C@@]4(C)C[C@@H](C=O)C(C)(C)[C@@H]4CC[C@@]3(C)[C@]1(C)CC2`, in assay [1], the Activity is given as under 10%. Still for that read-out and setting: with `Cc1ccc(S(=O)(=O)OC[C@]23CCC(C)(C)C[C@H]2C2=CC[C@@H]4[C@@]5(C)C[C@H]6OC(C)(C)O[C@@H]6C(C)(C)[C@@H]5CC[C@@]4(C)[C@]2(C)CC3)cc1` the figure was under 10%. For the compound `CC1(C)CC[C@]2(C(=O)O)CC[C@]3(C)C(=CC[C@@H]4[C@@]5(C)CC(=O)[C@H](O)C(C)(C)[C@@H]5CC[C@]43C)[C@@H]2C1`, the Activity in assay [1] was under 10%; in assay [3], 80%. Further, the outcome in assay [5] was Active. For the compound `COC(=O)[C@]12CCC(C)(C)C[C@H]1[C@@](O)(/C=C\[C@@]13O[C@]1(C)CC[C@H]1C(C)(C)[C@@H](O)CC[C@@]13C)[C@](C)(O)CC2`, the Activity is under 10% in assay [1] and 30% in assay [2].

Take `CC(=O)O[C@@H]1C[C@]2(C)[C@H]3CC=C4[C@@H]5CC(C)(C)CC[C@]5(C(=O)O)CC[C@@]4(C)[C@]3(C)CC[C@H]2C(C)(C)[C@H]1OC(C)=O`: the Activity in assay [1] is on record as under 10%. For the compound `CC1(C)CC[C@]2(CO)CC[C@]3(C)C(=CC[C@@H]4[C@@]5(C)C[C@H]6OC(C)(C)O[C@@H]6C(C)(C)[C@@H]5CC[C@]43C)[C@@H]2C1`, the Activity in assay [1] is under 10%. In the case of `CC1(C)CC[C@]2(C(=O)O)CC[C@]3(C)C(=CC[C@@H]4[C@@]5(C)C[C@@H](O)[C@H](O)C(C)(C)[C@@H]5CC[C@]43C)[C@@H]2C1`, in assay [5], the outcome was Active. As to `CC1(C)CC[C@]2(C(=O)OCc3ccccc3)CC[C@]3(C)C(=CC[C@@H]4[C@@]5(C)C[C@H](O)[C@H](O)C(C)(C)[C@@H]5CC[C@]43C)[C@@H]2C1` [BENZYL AUGUSTATE], the figures for the Activity in assay [1] and in assay [3] were under 10% and 80%, respectively. In addition, the result in assay [5] was Active. As to `CC1(C)CC[C@]2(CN=[N+]=[N-])CC[C@]3(C)C(=CC[C@@H]4[C@@]5(C)C[C@@H](O)[C@H](O)C(C)(C)[C@@H]5CC[C@]43C)[C@@H]2C1`, in assay [1], the Activity is reported as under 10%. The same measure, in the same setting: as for `CC1(C)CC[C@]2(CN)CC[C@]3(C)C(=CC[C@@H]4[C@@]5(C)C[C@@H](O)[C@H](O)C(C)(C)[C@@H]5CC[C@]43C)[C@@H]2C1`, the figure is under 10%; as for `CC(=O)O[C@H]1CC[C@]2(C)[C@H]3C=C[C@]45OC(=O)[C@@]6(CCC(C)(C)C[C@H]64)CC[C@@]5(C)[C@]3(C)CC[C@H]2C1(C)C`, under 10%. With `CC1(C)CC[C@]2(C(=O)OCc3ccccc3)CC[C@]3(C)C(=CC[C@@H]4[C@@]5(C)C=C(O)C(=O)C(C)(C)[C@@H]5CC[C@]43C)[C@@H]2C1`, the Activity in assay [1] is under 10%; in assay [3], 80%. Besides, the outcome in assay [5] was Active. For `CC1(C)CC[C@]2(C(=O)O)CC[C@]3(C)C(=CC[C@@H]4[C@@]5(C)C[C@@H](O)[C@H](O)C(C)(C)[C@@H]5CC[C@]43C)[C@@H]2C1` [MASLINIC ACID], in assay [1], the Activity is on record as under 10%. In the case of `CC(=O)O[C@@H]1C[C@]2(C)[C@H]3CC=C4[C@@H]5CC(C)(C)CC[C@]5(C(N)=O)CC[C@@]4(C)[C@]3(C)CC[C@H]2C(C)(C)[C@H]1OC(C)=O`, in assay [1], the Activity was under 10%.

The values above are taken from ChEMBL document CHEMBL1914356, “Maslinic acid derivatives induce significant apoptosis in b16f10 murine melanoma cells” (2011).
